Tests used:
[1] = molecular target: T1, Toll-like receptor 9 (Homo sapiens) (UniProt Q9NR96); experiment: Induction of TLR9-mediated immune stimulation in human PBMC assessed as MCP1 production at 2 ug/ml after 24 hrs by luminex multiplex assay (RVb = 0.08 +/- 0.02 ng/ml)
T1 sequence (whole entry): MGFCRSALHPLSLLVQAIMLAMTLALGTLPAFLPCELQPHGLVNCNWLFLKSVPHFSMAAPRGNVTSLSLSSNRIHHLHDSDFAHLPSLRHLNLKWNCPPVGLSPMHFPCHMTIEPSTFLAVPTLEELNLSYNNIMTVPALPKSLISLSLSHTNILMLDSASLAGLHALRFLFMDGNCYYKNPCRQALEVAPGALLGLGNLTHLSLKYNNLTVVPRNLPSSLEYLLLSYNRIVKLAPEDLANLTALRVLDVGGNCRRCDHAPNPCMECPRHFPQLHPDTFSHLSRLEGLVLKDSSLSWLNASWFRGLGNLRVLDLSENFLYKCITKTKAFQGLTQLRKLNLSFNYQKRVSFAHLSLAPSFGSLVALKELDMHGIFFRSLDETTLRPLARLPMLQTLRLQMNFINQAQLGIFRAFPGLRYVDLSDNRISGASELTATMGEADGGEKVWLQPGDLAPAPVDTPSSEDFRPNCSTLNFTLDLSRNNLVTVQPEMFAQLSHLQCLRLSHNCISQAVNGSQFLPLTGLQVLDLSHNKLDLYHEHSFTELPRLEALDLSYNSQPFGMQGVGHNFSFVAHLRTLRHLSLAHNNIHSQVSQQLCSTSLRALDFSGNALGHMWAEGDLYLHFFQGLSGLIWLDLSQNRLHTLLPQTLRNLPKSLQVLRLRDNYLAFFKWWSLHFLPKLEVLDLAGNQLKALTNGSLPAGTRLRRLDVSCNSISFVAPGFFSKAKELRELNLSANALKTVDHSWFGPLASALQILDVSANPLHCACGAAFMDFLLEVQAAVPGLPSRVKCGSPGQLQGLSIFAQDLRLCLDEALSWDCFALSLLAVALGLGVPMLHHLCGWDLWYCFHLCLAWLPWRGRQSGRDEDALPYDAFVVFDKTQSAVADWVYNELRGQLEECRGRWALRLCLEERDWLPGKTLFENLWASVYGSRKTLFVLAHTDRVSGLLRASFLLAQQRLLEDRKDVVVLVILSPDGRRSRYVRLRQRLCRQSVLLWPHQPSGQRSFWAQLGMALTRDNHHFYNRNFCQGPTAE

[2] = molecular target: T2, Toll-like receptor 9 (Mus musculus) (UniProt Q9EQU3); experiment: Induction of TLR9-mediated IL6 production in C57BL/6 mouse spleen cells after 24 hrs by ELISA; type: cell-based
T2 sequence (whole entry): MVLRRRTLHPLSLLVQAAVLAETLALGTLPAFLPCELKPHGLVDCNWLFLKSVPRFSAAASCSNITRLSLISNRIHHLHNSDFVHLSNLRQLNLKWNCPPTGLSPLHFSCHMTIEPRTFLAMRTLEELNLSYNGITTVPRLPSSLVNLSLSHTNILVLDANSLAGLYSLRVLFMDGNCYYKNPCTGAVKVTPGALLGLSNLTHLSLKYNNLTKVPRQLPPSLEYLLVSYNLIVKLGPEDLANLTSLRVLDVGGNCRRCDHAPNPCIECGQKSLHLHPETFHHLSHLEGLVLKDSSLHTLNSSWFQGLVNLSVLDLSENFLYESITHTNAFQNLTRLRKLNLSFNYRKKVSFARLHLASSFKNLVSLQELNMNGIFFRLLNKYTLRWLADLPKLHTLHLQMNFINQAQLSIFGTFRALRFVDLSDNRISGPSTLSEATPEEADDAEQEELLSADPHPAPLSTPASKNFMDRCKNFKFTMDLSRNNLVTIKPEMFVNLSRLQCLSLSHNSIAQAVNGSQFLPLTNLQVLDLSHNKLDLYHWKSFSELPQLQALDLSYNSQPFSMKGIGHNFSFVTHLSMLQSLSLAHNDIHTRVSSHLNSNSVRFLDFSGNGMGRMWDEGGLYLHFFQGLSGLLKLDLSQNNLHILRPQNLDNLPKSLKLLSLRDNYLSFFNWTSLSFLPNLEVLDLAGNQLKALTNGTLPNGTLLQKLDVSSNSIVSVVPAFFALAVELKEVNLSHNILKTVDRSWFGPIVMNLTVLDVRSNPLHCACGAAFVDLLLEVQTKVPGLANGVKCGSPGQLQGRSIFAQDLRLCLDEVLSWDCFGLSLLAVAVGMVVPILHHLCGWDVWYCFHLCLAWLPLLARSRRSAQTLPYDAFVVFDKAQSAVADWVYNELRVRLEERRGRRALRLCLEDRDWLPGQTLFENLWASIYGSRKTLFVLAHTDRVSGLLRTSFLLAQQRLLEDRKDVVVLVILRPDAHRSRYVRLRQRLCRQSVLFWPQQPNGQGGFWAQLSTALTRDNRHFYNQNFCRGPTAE
How it was run: (§1)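 C57BL/6 mouse spleen cells were cultured with agonists at 0.1, 0.3, 1, 3 and 10 μg/mL for 24 h. Secreted IL-12 and IL-6 in the supernatants were measured by ELISA. Values are averages of triplicate wells from one representative of at least two independent experiments.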

[3] = molecular target: T1, Toll-like receptor 9 (Homo sapiens); experiment: Induction of TLR9-mediated immune stimulation in human PBMC assessed as MIP1beta production at 2 ug/ml after 24 hrs by luminex multiplex assay (RVb = 0.03 +/- 0.02 ng/ml)
[4] = molecular target: T2, Toll-like receptor 9 (Mus musculus); experiment: Activation of mouse TLR9 expressed in HEK293 cells assessed as induction of NF-kappaB activity after 18 hrs by SEAP assay; type: cell-based
How it was run: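 HEK293 cells stably expressing mouse TLR9 were grown in DMEM with 10% heat-inactivated FBS. At 80% confluence they were transiently transfected with a SEAP reporter plasmid (100 ng/well, lipofectamine) for 6 h. Medium was then replaced and agonists were added for 18 h. Supernatant SEAP was read with QuantiBlue substrate at 620-645 nm. Results are expressed as fold NF-κB activity over PBS control.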

[5] = molecular target: T2, Toll-like receptor 9 (Mus musculus); experiment: Induction of TLR9-mediated IL12 production in C57BL/6 mouse spleen cells after 24 hrs by ELISA; type: cell-based; how it was run: as §1
[6] = molecular target: T1, Toll-like receptor 9 (Homo sapiens); experiment: Induction of TLR9-mediated immune stimulation in human PBMC assessed as IL6 production at 10 ug/ml after 24 hrs by luminex multiplex assay (RVb = 0.01 ng/ml)
[7] = molecular target: T1, Toll-like receptor 9 (Homo sapiens); experiment: Induction of TLR9-mediated immune stimulation in human PBMC assessed as IL1Ralpha production at 10 ug/ml after 24 hrs by luminex multiplex assay (RVb = 0.12 +/- 0.03 ng/ml)
[8] = molecular target: T1, Toll-like receptor 9 (Homo sapiens); experiment: Induction of TLR9-mediated immune stimulation in human PBMC assessed as MCP1 production at 10 ug/ml after 24 hrs by luminex multiplex assay (RVb = 0.08 +/- 0.02 ng/ml)
[9] = molecular target: T1, Toll-like receptor 9 (Homo sapiens); experiment: Induction of TLR9-mediated immune stimulation in human PBMC assessed as MIP1beta production at 10 ug/ml after 24 hrs by luminex multiplex assay (RVb = 0.03 +/- 0.02 ng/ml)
[10] = molecular target: T1, Toll-like receptor 9 (Homo sapiens); experiment: Induction of TLR9-mediated immune stimulation in human PBMC assessed as MIP1alpha production at 10 ug/ml after 24 hrs by luminex multiplex assay (RVb = 0.01 ng/ml)

Activity [1] [ng/mL] | Activity [2] | Activity [3] [ng/mL] | Activity [4] | Activity [5] | Activity [6] [ng/mL] | Activity [7] [ng/mL] | Activity [8] [ng/mL] | Activity [9] [ng/mL] | Activity [10] [ng/mL] | SMILES
0.46 | Dose-dependent effect | 0.11 | Dose-dependent effect | Dose-dependent effect | 0.5 | 81.7 | 1.88 | 1.41 | 0.37 | Cc1cn([C@H]2C[C@H](OCC(O)COP(=O)(S)O[C@H]3C[C@H](n4cc(C)c(=O)[nH]c4=O)O[C@@H]3COP(=O)(S)O[C@H]3[C@@H](O)[C@H](n4ccc(N)nc4=O)O[C@@H]3COP(=O)(S)O[C@H]3C[C@H](n4cc(C)c(=O)[nH]c4=O)O[C@@H]3COP(=O)(S)O[C@H]3C[C@H](n4cc(C)c(=O)[nH]c4=O)O[C@@H]3COP(=O)(S)O[C@H]3C[C@H](n4ccc5c(=O)[nH]c(N)nc54)O[C@@H]3COP(=O)(S)O[C@H]3[C@@H](O)[C@H](n4ccc(N)nc4=O)O[C@@H]3COP(=O)(S)O[C@H]3C[C@H](n4cc(C)c(=O)[nH]c4=O)O[C@@H]3COP(=O)(S)O[C@H]3[C@@H](O)[C@H](n4cnc5c(=O)[nH]c(N)nc54)O[C@@H]3COP(=O)(S)O[C@H]3C[C@H](n4cc(C)c(=O)[nH]c4=O)O[C@@H]3COP(=O)(S)O[C@H]3[C@@H](O)[C@H](n4ccc(N)nc4=O)O[C@@H]3COP(=O)(S)O[C@H]3C[C@H](n4cc(C)c(=O)[nH]c4=O)O[C@@H]3CO)[C@@H](COP(=O)(S)O[C@H]3[C@@H](O)[C@H](n4ccc(N)nc4=O)O[C@@H]3COP(=O)(S)O[C@H]3C[C@H](n4cc(C)c(=O)[nH]c4=O)O[C@@H]3COP(=O)(S)O[C@H]3C[C@H](n4cc(C)c(=O)[nH]c4=O)O[C@@H]3COP(=O)(S)O[C@H]3C[C@H](n4ccc5c(=O)[nH]c(N)nc54)O[C@@H]3COP(=O)(S)O[C@H]3[C@@H](O)[C@H](n4ccc(N)nc4=O)O[C@@H]3COP(=O)(S)O[C@H]3C[C@H](n4cc(C)c(=O)[nH]c4=O)O[C@@H]3COP(=O)(S)O[C@H]3[C@@H](O)[C@H](n4cnc5c(=O)[nH]c(N)nc54)O[C@@H]3COP(=O)(S)O[C@H]3C[C@H](n4cc(C)c(=O)[nH]c4=O)O[C@@H]3COP(=O)(S)O[C@H]3[C@@H](O)[C@H](n4ccc(N)nc4=O)O[C@@H]3COP(=O)(S)O[C@H]3C[C@H](n4cc(C)c(=O)[nH]c4=O)O[C@@H]3CO)O2)c(=O)[nH]c1=O (stereo not given in full)
0.29 | Dose-dependent effect | 0.13 | Dose-dependent effect | Dose-dependent effect | 0.67 | 97.2 | 8.45 | 2.15 | 0.67 | Cc1cn([C@H]2C[C@H](O[C@H]3C[C@@H](O)C[C@@H](OP(=O)(S)O[C@H]4C[C@H](n5cc(C)c(=O)[nH]c5=O)O[C@@H]4COP(=O)(S)O[C@H]4[C@@H](O)[C@H](n5ccc(N)nc5=O)O[C@@H]4COP(=O)(S)O[C@H]4C[C@H](n5cc(C)c(=O)[nH]c5=O)O[C@@H]4COP(=O)(S)O[C@H]4C[C@H](n5cc(C)c(=O)[nH]c5=O)O[C@@H]4COP(=O)(S)O[C@H]4C[C@H](n5ccc6c(=O)[nH]c(N)nc65)O[C@@H]4COP(=O)(S)O[C@H]4[C@@H](O)[C@H](n5ccc(N)nc5=O)O[C@@H]4COP(=O)(S)O[C@H]4C[C@H](n5cc(C)c(=O)[nH]c5=O)O[C@@H]4COP(=O)(S)O[C@H]4[C@@H](O)[C@H](n5cnc6c(=O)[nH]c(N)nc65)O[C@@H]4COP(=O)(S)O[C@H]4C[C@H](n5cc(C)c(=O)[nH]c5=O)O[C@@H]4COP(=O)(S)O[C@H]4[C@@H](O)[C@H](n5ccc(N)nc5=O)O[C@@H]4COP(=O)(S)O[C@H]4C[C@H](n5cc(C)c(=O)[nH]c5=O)O[C@@H]4CO)C3)[C@@H](COP(=O)(S)O[C@H]3[C@@H](O)[C@H](n4ccc(N)nc4=O)O[C@@H]3COP(=O)(S)O[C@H]3C[C@H](n4cc(C)c(=O)[nH]c4=O)O[C@@H]3COP(=O)(S)O[C@H]3C[C@H](n4cc(C)c(=O)[nH]c4=O)O[C@@H]3COP(=O)(S)O[C@H]3C[C@H](n4ccc5c(=O)[nH]c(N)nc54)O[C@@H]3COP(=O)(S)O[C@H]3[C@@H](O)[C@H](n4ccc(N)nc4=O)O[C@@H]3COP(=O)(S)O[C@H]3C[C@H](n4cc(C)c(=O)[nH]c4=O)O[C@@H]3COP(=O)(S)O[C@H]3[C@@H](O)[C@H](n4cnc5c(=O)[nH]c(N)nc54)O[C@@H]3COP(=O)(S)O[C@H]3C[C@H](n4cc(C)c(=O)[nH]c4=O)O[C@@H]3COP(=O)(S)O[C@H]3[C@@H](O)[C@H](n4ccc(N)nc4=O)O[C@@H]3COP(=O)(S)O[C@H]3C[C@H](n4cc(C)c(=O)[nH]c4=O)O[C@@H]3CO)O2)c(=O)[nH]c1=O (stereo not given in full)

Reference: ChEMBL document CHEMBL1157912, “Impact of nature and length of linker incorporated in agonists on toll-like receptor 9-mediated immune responses” (J Med Chem, 2010)
